How the values were obtained:
MRC5 = assay: Cytotoxicity against human MRC5 cells assessed as cell growth inhibition after 72 hrs by alamar blue assay; assay type: cell-based; details: MRC5, 72 h
Procedure, shortened: (§1)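 Tumour lines and MRC-5 fibroblasts obtained from ATCC, cultured per ATCC guidelines and confirmed mycoplasma-free by staining. Viability read by Alamar blue after 72 h exposure. IC50 in μM with 95% confidence interval by nonlinear regression, from at least three independent experiments run in duplicate. Doxorubicin served as positive control.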

HepG2 = assay: Cytotoxicity against human HepG2 cells assessed as cell growth inhibition after 72 hrs by alamar blue assay; assay type: functional, cell-based; details: HepG2, 72 h; procedure, shortened: as §1
HL-60 = assay: Cytotoxicity against human HL60 cells assessed as cell growth inhibition after 72 hrs by alamar blue assay; assay type: functional, cell-based; details: HL-60, 72 h; procedure, shortened: as §1
MCF7 = assay: Cytotoxicity against human MCF7 cells assessed as cell growth inhibition after 72 hrs by alamar blue assay; assay type: functional, cell-based; details: MCF7, 72 h; procedure, shortened: as §1
HCT-116 = assay: Cytotoxicity against human HCT116 cells assessed as cell growth inhibition after 72 hrs by alamar blue assay; assay type: functional, cell-based; details: HCT-116, 72 h; procedure, shortened: as §1
HCT-8 = assay: Cytotoxicity against human HCT8 cells assessed as inhibition of cell viability after 69 hrs by MTT assay; assay type: functional, cell-based; details: HCT-8, 69 h
SF-295 = assay: Cytotoxicity against human SF295 cells assessed as inhibition of cell viability after 69 hrs by MTT assay; assay type: functional, cell-based; details: SF-295, 69 h
MDA-MB-435 = assay: Cytotoxicity against human MDA-MB-435 cells assessed as inhibition of cell viability after 69 hrs by MTT assay; assay type: functional, cell-based; details: MDA-MB-435, 69 h

Row | SMILES | IC50 (MRC5) | IC50 (HepG2) | IC50 (HL-60) | IC50 (MCF7) | IC50 (HCT-116) | IC50 (HCT-8) | IC50 (SF-295) | IC50 (MDA-MB-435)
1 | COc1cc2c(cc1OC)-c1c3c(cc4ccnc(c14)C2=O)OCO3 [DICENTRINONE] | > 10 µM | > 10 µM | > 10 µM | > 10 µM | > 10 µM |  |  | 
2 | COc1ccc(OC)c(OC)c1 [1,2,4-TRIMETHOXYBENZENE] | > 10 µM | > 10 µM | > 10 µM | > 10 µM | > 10 µM |  |  | 
3 | COc1ccc2c(c1)c(=O)cc1c3c(cc4c(c32)OCO4)CCN1C | > 10 µM | > 10 µM | > 10 µM | > 10 µM | > 10 µM |  |  | 
4 | COc1cc2c(cc1OC)-c1c3c(cc4c1[C@H](C2)N(C)CC4)OCO3 [DICENTRINE] | > 10 µM | > 10 µM | 3.7 µM | > 10 µM | 8.8 µM |  |  | 
5 | COc1cc2c(cc1OC)[C@@H](O)[C@@H]1NCCc3cc4c(c-2c31)OCO4 | > 10 µM | 9.1 µM | 2 µM | 10 µM | 4 µM |  |  | 
6 | COc1cc2c(=O)cc3c4c(cc5c(c4c2cc1OC)OCO5)CCN3C | > 10 µM | > 10 µM | > 10 µM | > 10 µM | > 10 µM |  |  | 
7 | COc1cccc2c1C(=O)c1c(O)c3c(c(O)c1C2=O)C[C@@](O)(C(=O)CO)C[C@@H]3O[C@H]1C[C@H](N)[C@H](O)[C@H](C)O1 [DOXORUBICIN] | 2.4 µM | 0.04 µM | 0.04 µM |  | 0.3 µM |  |  | 
8 | COc1cc2c(cc1OC)[C@H](O)[C@@H]1c3c(cc4c(c3-2)OCO4)CC[N+]1(C)[O-] (stereo not given in full) | > 10 µM | > 10 µM | 9.6 µM | > 10 µM | 9.2 µM | 1.9 µM | 1.6 µM | 7.3 µM
9 | COC1=C[C@@]23CCN(C)[C@@H](Cc4cc(O)c(OC)cc42)C3=CC1=O | > 10 µM | > 10 µM | > 10 µM | > 10 µM | > 10 µM |  |  | 
10 | COc1cc2c(cc1OC)[C@H](O)[C@@H]1c3c(cc4c(c3-2)OCO4)CCN1C | > 10 µM | 5 µM | 4.8 µM | > 10 µM | > 10 µM | 1.4 µM | 1.4 µM | 12.4 µM

From ChEMBL document CHEMBL4334473, “Structure-Based Molecular Networking for the Target Discovery of Oxahomoaporphine and 8-Oxohomoaporphine Alkaloids from Duguetia surinamensis” (J Nat Prod, 2019)
